ChEMBL document CHEMBL2375318, “Design, synthesis and antimicrobial activity of novel benzothiazole analogs” (Eur J Med Chem, 2013)
≈ marks a conversion by molar mass, not a printed value.

Assays:
[1] = tested on: Cryptococcus neoformans; assay: Antifungal activity against Cryptococcus neoformans clinical isolate after 18 to 24 hrs by micro-dilution method; type: functional
Outline: (§1)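 Broth micro-dilution MIC, fungi. Fresh broth cultures were made in normal saline. Compounds were serially diluted in microtiter plates across 8 concentrations, 100 down to 0.78. Standardized inoculum was 1–2 × 10^7 cfu/ml. Medium was Sabouraud dextrose pH 7.3 ± 0.2. Plates were incubated aerobically at 37 °C for 18–24 h. MIC is the lowest concentration with no visible growth or turbidity versus control. Fluconazole was the reference.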

[2] = tested on: Enterococcus faecalis; assay: Antimicrobial activity against Enterococcus faecalis clinical isolate after 18 to 24 hrs by micro-dilution method; type: functional
[3] = tested on: Klebsiella pneumoniae; assay: Antimicrobial activity against Klebsiella pneumoniae clinical isolate after 18 to 24 hrs by micro-dilution method; type: functional
[4] = tested on: Pichia kudriavzevii; assay: Antifungal activity against Candida krusei ATCC 6258 after 18 to 24 hrs by micro-dilution method; type: functional; outline: as §1
[5] = tested on: Candida tropicalis; assay: Antifungal activity against Candida tropicalis ATCC 750 after 18 to 24 hrs by micro-dilution method; type: functional; outline: as §1
[6] = Cytotoxicity against human RBC assessed as hemolytic activity at 100 uM after 1 hr by spectophotometry; type: cell-based, Erythrocyte; conditions: red blood cells (RBC), read-out: Activity
Outline: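 Hemolysis, fresh human blood. RBCs were washed three times in PBS (spun 3000 rpm, 7 min, room temperature) and adjusted to 5×10^8 cells/ml. Cell suspension was added to buffer holding 100 μM compound in 1% v/v DMSO/PBS. Controls were 1% DMSO/PBS and sterile water. Samples were shaken at 37 °C for 1 h, spun at 1300 rpm for 5 min, and supernatant absorbance read at 540 nm.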

[7] = tested on: Staphylococcus aureus; assay: Antimicrobial activity against Staphylococcus aureus ATCC 25323 after 18 to 24 hrs by micro-dilution method; type: functional
[8] = tested on: Aspergillus niger; assay: Antimicrobial activity against Aspergillus niger clinical isolate after 18 to 24 hrs by micro-dilution method; type: functional; outline: as §1
[9] = tested on: Candida albicans; assay: Antifungal activity against Candida albicans clinical isolate after 18 to 24 hrs by micro-dilution method; type: functional; outline: as §1
[10] = tested on: Escherichia coli; assay: Antimicrobial activity against Escherichia coli ATCC 35218 after 18 to 24 hrs by micro-dilution method; type: functional
[11] = tested on: Pseudomonas aeruginosa; assay: Antimicrobial activity against Pseudomonas aeruginosa ATCC 27893 after 18 to 24 hrs by micro-dilution method; type: functional
[12] = tested on: Aspergillus fumigatus; assay: Antimicrobial activity against Aspergillus fumigatus clinical isolate after 18 to 24 hrs by micro-dilution method; type: functional; outline: as §1
[13] = tested on: Salmonella typhi; assay: Antimicrobial activity against Salmonella typhi MTCC 3216 after 18 to 24 hrs by micro-dilution method; type: functional, Salmonella enterica subsp. enterica serovar Typhi; conditions: Salmonella enterica
Outline: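 Broth microdilution with twofold serial dilutions from 100 down to 0.78, eight concentrations. Fresh cultures were made up in normal saline, and 0.1 ml of standardized inoculum (1–2 × 10^7 cfu/ml) was added per well. Plates were incubated aerobically at 37 °C for 18–24 h on Mueller-Hinton agar/Luria broth. MIC was the lowest concentration with no visible turbidity compared with the control.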

[14] = tested on: Candida albicans; assay: Antifungal activity against Candida albicans ATCC 90028 after 18 to 24 hrs by micro-dilution metho; type: functional; outline: as §1
[15] = tested on: Shigella boydii; assay: Antimicrobial activity against Shigella boydii clinical isolate after 18 to 24 hrs by micro-dilution method; type: functional

SMILES	MIC [1] [µg/mL]	MIC [2] [µg/mL]	MIC [3] [µg/mL]	MIC [4] [µg/mL]	MIC [5] [µg/mL]	hemolysis at 1 h, 100 µM [6] [%]	MIC [7] [µg/mL]	MIC [8] [µg/mL]	MIC [9] [µg/mL]	MIC [10] [µg/mL]	MIC [11] [µg/mL]	MIC [12] [µg/mL]	MIC [13] [µg/mL]	MIC [14] [µg/mL]	MIC [15] [µg/mL]
Cc1ccc(-n2cc(CN(Cc3cn(-c4ccc(C)c(C)c4)nn3)c3nc4ccccc4s3)nn2)cc1C	> 100	> 100	> 100	> 100	> 100	43	> 100	> 100	> 100	> 100	> 100	> 100	> 100	> 100	> 100
CCc1ccc(-n2cc(CN(Cc3cn(-c4ccc(CC)cc4)nn3)c3nc4ccccc4s3)nn2)cc1	> 100	> 100	> 100	> 100	> 100	48.3	> 100	> 100	> 100	50 (≈ 96 µM)	> 100	> 100	> 100	> 100	> 100
COc1cc(-n2cc(CN(Cc3cn(-c4cc(OC)c(OC)c(OC)c4)nn3)c3nc4ccccc4s3)nn2)cc(OC)c1OC	> 100	> 100	> 100	6.25 (≈ 9.69 µM)	> 100	36.6	> 100	> 100	> 100	> 100	> 100	> 100	> 100	> 100	> 100
c1ccc2c(-n3cc(CN(Cc4cn(-c5cccc6ccccc56)nn4)c4nc5ccccc5s4)nn3)cccc2c1	> 100	> 100	> 100	> 100	> 100	34	> 100	> 100	> 100	> 100	> 100	> 100	> 100	> 100	> 100
O=[N+]([O-])c1ccc(-n2cc(CN(Cc3cn(-c4ccc([N+](=O)[O-])cc4)nn3)c3nc4ccccc4s3)nn2)cc1	> 100	> 100	> 100	> 100	> 100	27.9	> 100	> 100	> 100	> 100	> 100	> 100	> 100	> 100	> 100
FC(F)(F)Oc1ccc(-n2cc(CN(Cc3cn(-c4ccc(OC(F)(F)F)cc4)nn3)c3nc4ccccc4s3)nn2)cc1	3.12 (≈ 4.93 µM)	12.5 (≈ 19.8 µM)	12.5 (≈ 19.8 µM)	12.5 (≈ 19.8 µM)	12.5 (≈ 19.8 µM)	9.12	12.5 (≈ 19.8 µM)	12.5 (≈ 19.8 µM)	12.5 (≈ 19.8 µM)	25 (≈ 39.5 µM)	25 (≈ 39.5 µM)	25 (≈ 39.5 µM)	> 100	3.12 (≈ 4.93 µM)	100 (≈ 158 µM)
CCCCCc1ccc(-n2cc(CN(Cc3cn(-c4ccc(CCCCC)cc4)nn3)c3nc4ccccc4s3)nn2)cc1	> 100	> 100	> 100	> 100	12.5 (≈ 20.7 µM)	3.28	> 100	> 100	> 100	> 100	> 100	> 100	> 100	> 100	> 100
Cc1cc(C)cc(-n2cc(CN(Cc3cn(-c4cc(C)cc(C)c4)nn3)c3nc4ccccc4s3)nn2)c1	3.12 (≈ 5.99 µM)	> 100	> 100	> 100	12.5 (≈ 24 µM)	7.42	100 (≈ 192 µM)	12.5 (≈ 24 µM)	12.5 (≈ 24 µM)	100 (≈ 192 µM)	> 100	12.5 (≈ 24 µM)	100 (≈ 192 µM)	3.12 (≈ 5.99 µM)	100 (≈ 192 µM)
Fc1ccc(-n2cc(CN(Cc3cn(-c4ccc(F)c(Cl)c4)nn3)c3nc4ccccc4s3)nn2)cc1Cl	1.56 (≈ 2.74 µM)	3.12 (≈ 5.48 µM)	50 (≈ 87.8 µM)	3.12 (≈ 5.48 µM)	12.5 (≈ 22 µM)	5.32	6.25 (≈ 11 µM)	6.25 (≈ 11 µM)	25 (≈ 43.9 µM)	25 (≈ 43.9 µM)	3.12 (≈ 5.48 µM)	25 (≈ 43.9 µM)	6.25 (≈ 11 µM)	6.25 (≈ 11 µM)	100 (≈ 176 µM)
Clc1ccc(-n2cc(CN(Cc3cn(-c4ccc(Cl)cc4)nn3)c3nc4ccccc4s3)nn2)cc1	3.12 (≈ 5.85 µM)	3.12 (≈ 5.85 µM)	50 (≈ 93.7 µM)	6.25 (≈ 11.7 µM)	12.5 (≈ 23.4 µM)	4.35	6.25 (≈ 11.7 µM)	6.25 (≈ 11.7 µM)	25 (≈ 46.9 µM)	12.5 (≈ 23.4 µM)	6.25 (≈ 11.7 µM)	6.25 (≈ 11.7 µM)	6.25 (≈ 11.7 µM)	6.25 (≈ 11.7 µM)	> 100
Fc1ccccc1-n1cc(CN(Cc2cn(-c3ccccc3F)nn2)c2nc3ccccc3s2)nn1	> 100	> 100	> 100	> 100	> 100	26.5	> 100	> 100	> 100	> 100	> 100	> 100	> 100	> 100	> 100
Fc1ccc(-n2cc(CN(Cc3cn(-c4ccc(F)cc4F)nn3)c3nc4ccccc4s3)nn2)c(F)c1	> 100	3.12 (≈ 5.82 µM)	3.12 (≈ 5.82 µM)	> 100	> 100	2.47	3.12 (≈ 5.82 µM)	> 100	> 100	3.12 (≈ 5.82 µM)	3.12 (≈ 5.82 µM)	> 100	3.12 (≈ 5.82 µM)	> 100	100 (≈ 186 µM)
Fc1ccc(-n2cc(CN(Cc3cn(-c4ccc(F)cc4Cl)nn3)c3nc4ccccc4s3)nn2)c(Cl)c1	1.56 (≈ 2.74 µM)	6.25 (≈ 11 µM)	100 (≈ 176 µM)	6.25 (≈ 11 µM)	6.25 (≈ 11 µM)	12.3	50 (≈ 87.8 µM)	25 (≈ 43.9 µM)	6.25 (≈ 11 µM)	3.12 (≈ 5.48 µM)	6.25 (≈ 11 µM)	6.25 (≈ 11 µM)	6.25 (≈ 11 µM)	50 (≈ 87.8 µM)	100 (≈ 176 µM)
Clc1ccccc1-n1cc(CN(Cc2cn(-c3ccccc3Cl)nn2)c2nc3ccccc3s2)nn1	> 100	6.25 (≈ 11.7 µM)	50 (≈ 93.7 µM)	> 100	> 100	19.5	25 (≈ 46.9 µM)	> 100	> 100	12.5 (≈ 23.4 µM)	12.5 (≈ 23.4 µM)	> 100	6.25 (≈ 11.7 µM)	> 100	> 100
Fc1cccc(-n2cc(CN(Cc3cn(-c4cccc(F)c4)nn3)c3nc4ccccc4s3)nn2)c1	> 100	> 100	> 100	> 100	> 100	29.8	> 100	> 100	> 100	> 100	> 100	> 100	> 100	> 100	> 100
Clc1cccc(-n2cc(CN(Cc3cn(-c4cccc(Cl)c4Cl)nn3)c3nc4ccccc4s3)nn2)c1Cl	3.12 (≈ 5.18 µM)	> 100	> 100	> 100	> 100	37.7	50 (≈ 83 µM)	> 100	25 (≈ 41.5 µM)	> 100	> 100	> 100	100 (≈ 166 µM)	> 100	> 100
Cc1cc(F)ccc1-n1cc(CN(Cc2cn(-c3ccc(F)cc3C)nn2)c2nc3ccccc3s2)nn1	> 100	> 100	> 100	> 100	> 100	29.8	> 100	> 100	> 100	50 (≈ 94.6 µM)	> 100	> 100	> 100	> 100	> 100
O=C(O)c1cn(C2CC2)c2cc(N3CCNCC3)c(F)cc2c1=O [CIPROFLOXACIN]	–	–	–	–	–	–	–	–	–	–	3.12 (≈ 9.42 µM)	–	–	–	–
OC(Cn1cncn1)(Cn1cncn1)c1ccc(F)cc1F [FLUCONAZOLE]	0.78 (≈ 2.55 µM)	–	–	1.56 (≈ 5.09 µM)	1.56 (≈ 5.09 µM)	–	–	1.56 (≈ 5.09 µM)	3.12 (≈ 10.2 µM)	–	–	1.56 (≈ 5.09 µM)	–	1.56 (≈ 5.09 µM)	–
